Assays:
[1] = Antiproliferative activity against human HCT116 cells assessed as growth inhibition by CCK8 assay; assay type: functional, cell-based, Epithelial cell; details: epithelial cell
HCT-116 [2] = test: Induction of cell cycle arrest in human HCT-116 cells assessed as accumulation at S phase at 0.15 uM after 24 hrs by propidium iodide staining based flow cytometric analysis (reference value: 39.06%); assay type: functional
[3] = Antiproliferative activity against human MDA-MB-231 cells assessed as growth inhibition by CCK8 assay; assay type: functional, cell-based, Epithelial cell; details: epithelial cell
HCT-116 [4] = test: Induction of apoptosis in human HCT116 cells at 0.15 uM after 48 hrs by annexin V-FITC/propidium iodide staining based flow cytometry (RVB = 6.77%); assay type: functional
Summary of the method: (§1)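 HCT116 cells were treated at 0.03, 0.15, 0.75 or 1.5 μM for 48 h. They were then stained with Annexin V/PI and analysed by flow cytometry, and apoptotic cells were reported as a percentage. An untreated control was run alongside.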

HCT-116 [5] = test: Induction of cell cycle arrest in human HCT-116 cells assessed as accumulation at G1 phase at 0.15 uM after 48 hrs by propidium iodide staining based flow cytometric analysis (reference value: 34.38%); assay type: functional
HCT-116 [6] = test: Induction of cell cycle arrest in human HCT-116 cells assessed as accumulation at S phase at 0.75 uM after 48 hrs by propidium iodide staining based flow cytometric analysis (reference value: 40.6%); assay type: functional
[7] = Antiproliferative activity against human A549 cells assessed as growth inhibition by CCK8 assay; assay type: functional, cell-based, Epithelial cell; details: epithelial cell
HCT-116 [8] = test: Induction of cell cycle arrest in human HCT-116 cells assessed as accumulation at S phase at 0.75 uM after 24 hrs by propidium iodide staining based flow cytometric analysis (reference value: 39.06%); assay type: functional
HCT-116 [9] = test: Induction of cell cycle arrest in human HCT-116 cells assessed as accumulation at S phase at 0.03 uM after 24 hrs by propidium iodide staining based flow cytometric analysis (reference value: 39.06%); assay type: functional
HCT-116 [10] = test: Induction of cell cycle arrest in human HCT-116 cells assessed as accumulation at G2/M phase at 0.75 uM after 48 hrs by propidium iodide staining based flow cytometric analysis (reference value: 25.01%); assay type: functional
HCT-116 [11] = test: Induction of cell cycle arrest in human HCT-116 cells assessed as accumulation at G1 phase at 0.03 uM after 48 hrs by propidium iodide staining based flow cytometric analysis (reference value: 34.38%); assay type: functional
HCT-116 [12] = test: Induction of cell cycle arrest in human HCT-116 cells assessed as accumulation at G2/M phase at 0.03 uM after 24 hrs by propidium iodide staining based flow cytometric analysis (reference value: 27.78%); assay type: functional
HCT-116 [13] = test: Induction of cell cycle arrest in human HCT-116 cells assessed as accumulation at G1 phase at 0.15 uM after 24 hrs by propidium iodide staining based flow cytometric analysis (reference value: 33.16%); assay type: functional
HCT-116 [14] = test: Induction of cell cycle arrest in human HCT-116 cells assessed as accumulation at S phase at 0.15 uM after 48 hrs by propidium iodide staining based flow cytometric analysis (reference value: 40.6%); assay type: functional
HCT-116 [15] = test: Induction of cell cycle arrest in human HCT-116 cells assessed as accumulation at G1 phase at 0.03 uM after 24 hrs by propidium iodide staining based flow cytometric analysis (reference value: 33.16%); assay type: functional
HCT-116 [16] = test: Induction of apoptosis in human HCT116 cells at 1.5 uM after 48 hrs by annexin V-FITC/propidium iodide staining based flow cytometry (RVB = 6.77%); assay type: functional; summary of the method: as §1
HCT-116 [17] = test: Induction of cell cycle arrest in human HCT-116 cells assessed as accumulation at G1 phase at 0.75 uM after 24 hrs by propidium iodide staining based flow cytometric analysis (reference value: 33.16%); assay type: functional
HCT-116 [18] = test: Induction of cell cycle arrest in human HCT-116 cells assessed as accumulation at S phase at 0.03 uM after 48 hrs by propidium iodide staining based flow cytometric analysis (reference value: 40.6%); assay type: functional
HCT-116 [19] = test: Induction of cell cycle arrest in human HCT-116 cells assessed as accumulation at G2/M phase at 0.03 uM after 48 hrs by propidium iodide staining based flow cytometric analysis (reference value: 25.01%); assay type: functional
HCT-116 [20] = test: Induction of apoptosis in human HCT116 cells at 0.75 uM after 48 hrs by annexin V-FITC/propidium iodide staining based flow cytometry (RVB = 6.77%); assay type: functional; summary of the method: as §1
HCT-116 [21] = test: Induction of cell cycle arrest in human HCT-116 cells assessed as accumulation at G1 phase at 0.75 uM after 48 hrs by propidium iodide staining based flow cytometric analysis (reference value: 34.38%); assay type: functional
HCT-116 [22] = test: Induction of apoptosis in human HCT116 cells at 0.03 uM after 48 hrs by annexin V-FITC/propidium iodide staining based flow cytometry (RVB = 6.77%); assay type: functional; summary of the method: as §1
HCT-116 [23] = test: Induction of cell cycle arrest in human HCT-116 cells assessed as accumulation at G2/M phase at 0.15 uM after 48 hrs by propidium iodide staining based flow cytometric analysis (reference value: 25.01%); assay type: functional
HCT-116 [24] = test: Induction of cell cycle arrest in human HCT-116 cells assessed as accumulation at G2/M phase at 0.75 uM after 24 hrs by propidium iodide staining based flow cytometric analysis (reference value: 27.78%); assay type: functional
HCT-116 [25] = test: Induction of cell cycle arrest in human HCT-116 cells assessed as accumulation at G2/M phase at 0.15 uM after 24 hrs by propidium iodide staining based flow cytometric analysis (reference value: 27.78%); assay type: functional

COc1ccc2[nH]c3c(c2c1)CCN(C(=O)CCc1ccccc1)C3c1ccc(Cl)c(Cl)c1 (stereo in doubt; 45)
IC50 [1]: 160 nM
Activity (HCT-116 [2]): 19.86%
IC50 [3]: 160 nM
Activity (HCT-116 [4]): 13.46%
Activity (HCT-116 [5]): 2.19%
Activity (HCT-116 [6]): 4.79%
IC50 [7]: 760 nM
Activity (HCT-116 [8]): 10.43%
Activity (HCT-116 [9]): 35.43%
Activity (HCT-116 [10]): 93.15%
Activity (HCT-116 [11]): 11.27%
Activity (HCT-116 [12]): 32.12%
Activity (HCT-116 [13]): 2.02%
Activity (HCT-116 [14]): 4.78%
Activity (HCT-116 [15]): 32.45%
Activity (HCT-116 [16]): 30.98%
Activity (HCT-116 [17]): 1.2%
Activity (HCT-116 [18]): 20.81%
Activity (HCT-116 [19]): 67.92%
Activity (HCT-116 [20]): 25.43%
Activity (HCT-116 [21]): 2.06%
Activity (HCT-116 [22]): 10.11%
Activity (HCT-116 [23]): 93.03%
Activity (HCT-116 [24]): 88.37%
Activity (HCT-116 [25]): 78.12%

Reference: ChEMBL document CHEMBL4813998, “Structural simplification of evodiamine: Discovery of novel tetrahydro-β-carboline derivatives as potent antitumor agents” (Bioorg Med Chem Lett, 2021)
